The record followed here is ChEMBL document CHEMBL1130111, “The chemistry of pseudomonic acid. 18. Heterocyclic replacement of the alpha,beta-unsaturated ester: synthesis, molecular modeling, and antibacterial activity” (J Med Chem, 1997).

In one experiment the test system is Staphylococcus aureus. As to the kind of experiment: minimum inhibitory concentration (MIC) against Staphylococcus aureus NCTC 6571. In kind it is functional. The method in brief: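 Agar dilution MIC in blood agar base with 5% chocolated horse blood. Inoculum was an overnight nutrient broth culture, about 10^6 CFU per spot. Plates were incubated 18-24 h at 37 °C. MIC taken as the lowest concentration fully inhibiting growth.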

Experiment [1] deals with T1, Isoleucine--tRNA ligase (Staphylococcus aureus) (UniProt P41972).
T1 sequence (whole entry): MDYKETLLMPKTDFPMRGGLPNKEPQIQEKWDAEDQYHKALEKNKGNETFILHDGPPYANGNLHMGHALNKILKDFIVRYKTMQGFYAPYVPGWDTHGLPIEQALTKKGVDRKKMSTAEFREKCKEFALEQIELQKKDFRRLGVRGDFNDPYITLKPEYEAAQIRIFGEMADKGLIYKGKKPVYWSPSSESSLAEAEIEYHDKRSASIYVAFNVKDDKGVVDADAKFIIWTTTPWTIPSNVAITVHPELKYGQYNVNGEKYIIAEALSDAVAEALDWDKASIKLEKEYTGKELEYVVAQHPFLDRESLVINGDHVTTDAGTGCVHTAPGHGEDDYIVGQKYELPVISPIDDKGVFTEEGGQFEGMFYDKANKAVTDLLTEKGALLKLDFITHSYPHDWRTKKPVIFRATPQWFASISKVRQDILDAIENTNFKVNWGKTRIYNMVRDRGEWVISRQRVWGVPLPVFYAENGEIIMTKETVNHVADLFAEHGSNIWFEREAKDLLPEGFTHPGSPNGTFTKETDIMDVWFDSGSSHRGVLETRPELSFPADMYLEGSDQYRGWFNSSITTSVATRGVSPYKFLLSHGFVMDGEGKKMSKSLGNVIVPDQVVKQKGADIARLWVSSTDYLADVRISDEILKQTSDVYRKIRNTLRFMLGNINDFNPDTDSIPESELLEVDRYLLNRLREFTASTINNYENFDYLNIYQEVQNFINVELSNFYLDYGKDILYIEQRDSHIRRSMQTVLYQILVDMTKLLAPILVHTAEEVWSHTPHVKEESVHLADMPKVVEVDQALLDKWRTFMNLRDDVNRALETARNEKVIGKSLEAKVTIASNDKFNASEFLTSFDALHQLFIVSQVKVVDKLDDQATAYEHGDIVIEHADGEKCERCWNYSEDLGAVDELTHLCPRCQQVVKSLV
As to the kind of experiment: (§1) Inhibition concentration against Isoleucyl-tRNA synthetase from Staphylococcus aureus NCTC 6571. To be noted: concentration not given here. The method in brief:
(§2)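 IRS extracted from S. aureus grown to late stationary phase in shake flasks (Nutrient Broth No. 2). Cells were sonicated with lysostaphin, DNase-treated, dialysed against 20 mM Tris-HCl pH 8 with 5 mM MgCl2 and 2 mM DTT, then ultracentrifuged. Compound was preincubated with enzyme 5 min. Charging of E. coli tRNA with 4.8 µM [U-14C]-isoleucine and 5 mg/mL ATP was run 10 min at 37 °C. IC50 taken as 50% inhibition of 14C-Ile incorporation.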

Experiment [2] has as its target T2, Isoleucine--tRNA ligase (Staphylococcus aureus, UniProt P41972).
T2 sequence (P41972 whole entry): T1 sequence (whole entry)
Described as §1. The method in brief:
as §2

The target in experiment [3] is T2, Isoleucine--tRNA ligase. As to the kind of experiment: Inhibition concentration against isoleucyl tRNA synthetase from Staphylococcus aureus NCTC 6571. The method in brief: as §2

Each structure is given as a SMILES string. Where only a bound is given, the exact number is not on record here.

In general, inhibition refers to the share of the control response that was lost under treatment. One may read the IC50 as the concentration needed to halve the response being measured. Low values mean greater potency, high ones weaker potency.

In turn, `C[C@H]([C@@H]1O[C@H]1C[C@H]1CO[C@@H](Cc2cc(-c3ccccc3)on2)[C@H](O)[C@@H]1O)[C@H](C)O` displayed an MIC against Staphylococcus aureus above 64 ug m1 l-1. Moreover, the inhibition in experiment [1] was determined as 17%.
Consider `CCOC(=O)/C=C(\C)C[C@@H]1OC[C@H](C[C@@H]2O[C@H]2[C@@H](C)[C@H](C)O)[C@@H](O)[C@H]1O`, for which the MIC in the experiment on Staphylococcus aureus was found to be 0.5 ug m1 l-1. The same molecule gave an IC50 at Isoleucine--tRNA ligase [2] of 2.95 nM.
On the same counts, the results for `C[C@H]([C@@H]1O[C@H]1C[C@H]1CO[C@@H](Cc2cnc(-c3ccccc3)o2)[C@H](O)[C@@H]1O)[C@H](C)O` are 2 ug m1 l-1 and 4.71 nM.
For `C[C@H]([C@@H]1O[C@H]1C[C@H]1CO[C@@H](Cc2nc(-c3ccccc3)no2)[C@H](O)[C@@H]1O)[C@H](C)O`, in that order: 4 ug m1 l-1 and 1.73 nM.
In turn, `C[C@H]([C@@H]1O[C@H]1C[C@H]1CO[C@@H](Cc2ncc(-c3ccccc3)o2)[C@H](O)[C@@H]1O)[C@H](C)O` displayed an MIC with Staphylococcus aureus above 64 ug m1 l-1. Further, the inhibition in experiment [1] stood at 0%.
On to `C[C@H]([C@@H]1O[C@H]1C[C@H]1CO[C@@H](Cc2csc(-c3ccccc3)n2)[C@H](O)[C@@H]1O)[C@H](C)O`, for which the MIC in the experiment with Staphylococcus aureus is above 64 ug m1 l-1. The same molecule showed an IC50 at Isoleucine--tRNA ligase [3] of 14.3 nM.
The molecule `C[C@H]([C@@H]1O[C@H]1C[C@H]1CO[C@@H](Cc2nnc(-c3ccccc3)o2)[C@H](O)[C@@H]1O)[C@H](C)O` came in with an MIC against Staphylococcus aureus of 8 ug m1 l-1. The molecule also had an IC50 against Isoleucine--tRNA ligase [2] of 5.19 nM.
For `C[C@H]([C@@H]1O[C@H]1C[C@H]1CO[C@@H](Cc2cc(-c3ccccc3)no2)[C@H](O)[C@@H]1O)[C@H](C)O`, in that order: 4 ug m1 l-1 and 13.1 nM.
On to `C[C@H]([C@@H]1O[C@H]1C[C@H]1CO[C@@H](Cn2nnc(-c3ccccc3)n2)[C@H](O)[C@@H]1O)[C@H](C)O`, for which the MIC with Staphylococcus aureus is recorded as 8 ug m1 l-1. In addition, half-maximal inhibition at Isoleucine--tRNA ligase [2] (IC50) required 8.9 nM.
On the same counts, the results for `C/C(=C\C(=O)OCCCCCCCCC(=O)O)C[C@@H]1OC[C@H](C[C@@H]2O[C@H]2[C@@H](C)[C@H](C)O)[C@@H](O)[C@H]1O` [MUPIROCIN] are 0.13 ug m1 l-1 and 1.7 nM.
